Sampled rows, rich in hits. Any-hit rate of the full collection: about 4.4%.
EBI2 antag – EBI2 (human) antagonism; P32249; EBI2 beta-arrestin recruitment, luminescence, 7a,25-OHC stimulated; inhibition, % at 5 µM; 360,000 compounds, 0.81% hits; AID 651636; in the data active means inhibition above about 38%;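 further: enzyme fragment complementation signal reports receptor beta-arrestin coupling in cells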
Target sequence (P32249 whole entry, looked up, the tested form may be a part): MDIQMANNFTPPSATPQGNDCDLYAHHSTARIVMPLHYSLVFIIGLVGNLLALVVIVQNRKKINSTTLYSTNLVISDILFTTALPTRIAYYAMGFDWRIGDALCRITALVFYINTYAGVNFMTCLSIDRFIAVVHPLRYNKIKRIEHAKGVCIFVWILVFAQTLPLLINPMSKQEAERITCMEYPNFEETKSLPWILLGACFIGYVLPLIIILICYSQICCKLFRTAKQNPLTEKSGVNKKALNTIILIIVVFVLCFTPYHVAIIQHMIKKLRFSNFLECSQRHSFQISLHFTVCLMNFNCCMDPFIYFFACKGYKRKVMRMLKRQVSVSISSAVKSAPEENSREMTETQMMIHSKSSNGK
NR3A LBD binder – modulates the human NR3A ligand-binding domain | NR3A LBD differential scanning fluorimetry, Tm shift; 0% = protein alone, 100% = glycine-bound protein | Tm shift relative to glycine control, % at 25 µM | 340,000 compounds, 2.5% hits | AID 1259313;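 active means melting temperature shift of at least 10% of the positive control shift, at one fixed dose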
SENP1 inh – blocks the human SENP1 SUMO protease catalytic domain | Q9P0U3 | recombinant SENP1 catalytic domain, CyPet-SUMO1-YPet FRET cleavage | 360,000 compounds, 0.21% hits | inhibition, % at 10 µM;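 active means inhibition at least 30% at 10 µM, raw YFP signal under a set limit, fluorescence ratio 0.5 to 1.5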
Target sequence (Q9P0U3 419-644 limits assumed): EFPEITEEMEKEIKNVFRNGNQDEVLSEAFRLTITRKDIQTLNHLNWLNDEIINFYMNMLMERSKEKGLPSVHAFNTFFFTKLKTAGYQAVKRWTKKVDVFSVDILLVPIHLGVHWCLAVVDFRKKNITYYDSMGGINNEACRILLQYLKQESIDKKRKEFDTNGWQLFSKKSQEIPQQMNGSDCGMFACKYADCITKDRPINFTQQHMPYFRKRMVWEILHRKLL
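Test system: human SENP1 catalytic domain; medium: Tris pH 8 buffer plus EDTA, NaCl, BME, BSA, NP40, catalase; incubation: 50 min reaction at room temperature; technique: FRET, CFP and YFP emission; controls: no-enzyme low control and enzyme-plus-DMSO high control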
MPTP block – permeability transition pore inhibition. 360,000 compounds, 1.4% hits. AID 602449. isolated mouse mitochondria, Ca2+ swelling absorbance, 30 min. inhibition, % at 10 µM;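 active means inhibition of 50% or more, scaled per plate between neutral and stimulator controls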
A number is an active result.

What do the screens show for `CCn1c(=O)c(=O)[nH]c2c(=O)oc3ccc(S(=O)(=O)Nc4ccccc4)cc3c21`?
EBI2 antag: inactive; NR3A LBD binder: 16; SENP1 inh: inactive; MPTP block: inactive

How did COc1cccc2c1OC1(C)CC2/C(=C(\C)O)C(=O)N1 (stereo unspecified) do in these assays?
EBI2 antag: inactive; NR3A LBD binder: inactive; SENP1 inh: inactive; MPTP block: inactive

How did COc1cc(NS(=O)(=O)N2CCCC2)cc(OC)c1OC do in these assays?
EBI2 antag: inactive; NR3A LBD binder: 15; SENP1 inh: inactive; MPTP block: inactive

How did N#Cc1cc(-c2ccccc2)nnc1Oc1ccccc1Cl do in these assays?
EBI2 antag: inactive; NR3A LBD binder: inactive; SENP1 inh: inactive; MPTP block: inactive

Results for C#CCOCCOCCOCCNc1nc(N2CCN(C(=O)[C@H]([C@@H](C)CC)n3cc([C@@H](N)CC(C)C)nn3)CC2)nc(N2CCN(C(=O)[C@H](CCCCN)n3cc([C@@H](N)CC(C)C)nn3)CC2)n1 ?
NR3A LBD binder: 10

Results for CSc1ccccc1NC(=O)COC(=O)CCc1ccccc1 ?
EBI2 antag: inactive; NR3A LBD binder: 14; SENP1 inh: inactive; MPTP block: inactive

Results for C/C(=N\N=C(/N)SC1CC(=O)N(c2ccc(Cl)c(Cl)c2)C1=O)c1cccs1 (stereo unspecified) ?
EBI2 antag: inactive; NR3A LBD binder: 34; SENP1 inh: inactive; MPTP block: inactive

What do the screens show for `COc1ccc(-n2c(C)nnc2SCC(=O)N2CCOCC2)cc1`?
EBI2 antag: inactive; NR3A LBD binder: inactive; SENP1 inh: inactive; MPTP block: inactive

What do the screens show for `Cc1ccc(NC(=S)N2CCOCC2)c(C)c1`?
EBI2 antag: inactive; NR3A LBD binder: 16; SENP1 inh: inactive; MPTP block: inactive

What do the screens show for `C#CCN(C[C@@H]1[C@@H](OC(=O)NCCCCCC)[C@@H](OC(=O)NCCCCCC)Cn2c(=O)ccc(=O)n21)S(=O)(=O)c1ccc(C)cc1`?
EBI2 antag: inactive; SENP1 inh: inactive; MPTP block: inactive

Results for Cc1cc(NC(=O)/C=C/c2cccc(Cl)c2)n(-c2nc3ccccc3[nH]2)n1 ?
EBI2 antag: inactive; NR3A LBD binder: 11; SENP1 inh: inactive; MPTP block: inactive

What do the screens show for `NCc1csc(Nc2ncccn2)n1`?
EBI2 antag: inactive; SENP1 inh: inactive; MPTP block: inactive

Results for COc1ccc(-c2nn(-c3ccccc3)cc2C(=O)N(C)CC(=O)Nc2cccc(F)c2)cc1 ?
EBI2 antag: inactive; NR3A LBD binder: 11.3; SENP1 inh: inactive; MPTP block: inactive

Results for Cc1ccc(NC(=S)N(Cc2cccs2)Cc2cc3cccc(C)c3[nH]c2=O)cc1 ?
EBI2 antag: inactive; NR3A LBD binder: 15; SENP1 inh: inactive; MPTP block: inactive

Results for C/C(=N\OCC(=O)Nc1ccc(F)c(F)c1F)c1cc2ccccc2o1 ?
EBI2 antag: inactive; NR3A LBD binder: inactive; SENP1 inh: inactive; MPTP block: inactive

What do the screens show for `COc1cccc(-n2cc(CN(C)Cc3nc(Cc4cccc(F)c4)no3)cn2)c1`?
EBI2 antag: inactive; NR3A LBD binder: inactive; SENP1 inh: inactive; MPTP block: inactive

Results for CC(OC(=O)c1c2c(nc3ccccc13)/C(=C\c1ccc3c(c1)OCO3)CCC2)C(=O)Nc1ccc(S(N)(=O)=O)cc1 (stereo unspecified) ?
EBI2 antag: inactive; NR3A LBD binder: 22; SENP1 inh: inactive; MPTP block: inactive

What do the screens show for `COC(=O)NNC(=O)COc1ccc2ccccc2c1Br`?
EBI2 antag: inactive; NR3A LBD binder: inactive; SENP1 inh: inactive; MPTP block: inactive

Results for CC1(C)COC(c2ccc3c(c2)OCO3)OC1 ?
EBI2 antag: inactive; NR3A LBD binder: 11; SENP1 inh: inactive; MPTP block: inactive

How did CCOc1ccc(C(=O)NCC(=O)NNC(=O)CN(C)S(=O)(=O)c2ccc(Cl)cc2)cc1 do in these assays?
EBI2 antag: inactive; NR3A LBD binder: inactive; SENP1 inh: inactive; MPTP block: inactive

What do the screens show for `COc1cccc(C(=O)OCC(=O)Nc2sc3c(c2C(N)=O)CCC3)c1O`?
EBI2 antag: inactive; NR3A LBD binder: inactive; SENP1 inh: inactive; MPTP block: inactive

Results for CCOC(=O)C1=C(C)C(c2ccccc2)NC(=S)N1 (stereo unspecified) ?
EBI2 antag: inactive; NR3A LBD binder: inactive; SENP1 inh: inactive; MPTP block: inactive

Results for Oc1ccc(-c2nc3c4c(ncn3n2)-c2ccccc2CC42CCCC2)cc1 ?
EBI2 antag: inactive; NR3A LBD binder: 61; SENP1 inh: inactive; MPTP block: inactive

How did COc1ccc(-n2c(SCC(=O)N(C)C3CCS(=O)(=O)C3)nc3ccc(O)cc3c2=O)cc1OC (stereo unspecified) do in these assays?
EBI2 antag: inactive; NR3A LBD binder: 14; SENP1 inh: inactive; MPTP block: inactive

Results for CC(=O)Nc1cccc(NC(=O)CSc2nnc(NC(=O)c3ccco3)s2)c1 ?
EBI2 antag: inactive; NR3A LBD binder: 11; SENP1 inh: inactive; MPTP block: inactive

What do the screens show for `Cc1cc2c(Nc3ccccc3)ncnc2s1`?
EBI2 antag: inactive; NR3A LBD binder: inactive; SENP1 inh: inactive; MPTP block: inactive

How did CC(=O)C1=C(C)NC(SCC(=O)Nc2nc3ccccc3s2)=C(C#N)C1c1ccc(Cl)cc1 (stereo unspecified) do in these assays?
EBI2 antag: inactive; NR3A LBD binder: 12; SENP1 inh: inactive; MPTP block: inactive

Results for Cc1cn(-c2cc(C(=O)Nc3ccc(C)c(NC(=O)C(=O)c4c[nH]c5ccccc45)c3)cc(C(F)(F)F)c2)cn1 ?
EBI2 antag: inactive; NR3A LBD binder: 12; SENP1 inh: inactive; MPTP block: inactive

What do the screens show for `Cc1nn(C)c(C)c1C1C(C#N)=C(N)OC2=C1C(=O)CCC2` (stereo unspecified)?
EBI2 antag: inactive; NR3A LBD binder: 12; SENP1 inh: inactive; MPTP block: inactive

What do the screens show for `Cc1ccc(-n2nc3ccc(NC(=O)c4ccc5c(c4)OCO5)cc3n2)cc1`?
EBI2 antag: inactive; NR3A LBD binder: 13; SENP1 inh: inactive; MPTP block: inactive

What do the screens show for `CCOC(=O)Nc1ccc2c(CN3CCN(S(=O)(=O)c4ccccc4F)CC3)cc(=O)oc2c1`?
EBI2 antag: inactive; NR3A LBD binder: inactive; SENP1 inh: inactive; MPTP block: inactive

Results for O=c1[nH]c(CN2CCN(C/C=C/c3ccccc3)CC2)nc2ccccc12 ?
EBI2 antag: inactive; NR3A LBD binder: inactive; SENP1 inh: inactive; MPTP block: inactive

Results for CN1CCC(C)(C(=O)Nc2cccc(Oc3ccccc3)c2)C1 (stereo unspecified) ?
EBI2 antag: inactive; SENP1 inh: inactive; MPTP block: inactive

How did O=C(Nc1nc(-c2ccccn2)cs1)c1ccco1 do in these assays?
EBI2 antag: inactive; NR3A LBD binder: inactive; SENP1 inh: inactive; MPTP block: inactive

What do the screens show for `Cc1ccc(NC(=O)c2cc(S(=O)(=O)Nc3ccc(C)cc3)cs2)cc1`?
EBI2 antag: inactive; NR3A LBD binder: 27.3; SENP1 inh: inactive; MPTP block: inactive

Results for COc1cccc(OCCOc2ccc(/C=C3/SC(=S)NC3=O)cc2)c1 ?
EBI2 antag: inactive; NR3A LBD binder: 10; SENP1 inh: inactive; MPTP block: inactive

Results for O=C(O)c1ccc(-c2nc(-c3ccccc3)cs2)cc1 ?
EBI2 antag: inactive; NR3A LBD binder: inactive; SENP1 inh: inactive; MPTP block: inactive

What do the screens show for `Nc1cc2c(cc1Br)-c1ccccc1C2=NO`?
EBI2 antag: inactive; NR3A LBD binder: 31; SENP1 inh: inactive; MPTP block: inactive

Screening results: PubChem, Sanford-Burnham Center for Chemical Genomics
